Measurements as given in PubChem BioAssay AID588717 (Southern Research Specialized Biocontainment Screening …, 2011).
Inconclusive results are not listed. Activity calls are given as the source filed them.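 The calls were made as follows: active = viability below 80% at one or more tested concentrations; inconclusive = replicate runs disagree on the 80% viability cutoff; inactive = viability above 80% at every tested concentration.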

Tested on: not listed separately
Assay: viability reduction of Vero E6 cells – cell-based, M1 aminopeptidase campaign, cytotoxicity control for P. falciparum PFM1AAP inhibitor project, dose response (AID 588717)
Conditions: Vero E6 viability, CellTiter-Glo luminescence, 72 h; at 50 µM (top of the series)
Summary of the method: (§1)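 Material – Vero E6 cells (African green monkey kidney cell line) · Doses – compound series of 10 points in 2-fold steps · Schedule – 72 h compound exposure at 37 °C, 5% CO2 · Signal – CellTiter-Glo luminescence · Benchmarks – DMSO vehicle wells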
With `CC[C@H](C)[C@H](NS(=O)(=O)c1cccs1)C(=O)NCc1ccc(F)cc1` the viability was 95.5% (inactive).
With `COc1cccc(-c2ccc(S(=O)(=O)N3CCC(C(=O)NCc4ccc5c(c4)OCO5)CC3)s2)c1` the viability was 83.4% (inactive).
In the case of `COc1ccc(-c2ccc(S(=O)(=O)N3CCC(C(=O)NCc4ccc5c(c4)OCO5)CC3)s2)cc1`, the viability is reported as 84.2% (inactive).
With `CC[C@H](C)[C@H](NS(=O)(=O)c1ccc(Br)s1)C(=O)NCc1ccc(F)cc1` the viability was 97% (inactive).
With `CC[C@H](C)[C@H](NC(=O)c1ccc([N+](=O)[O-])cc1)C(=O)NCc1ccccc1` the viability was 88.9% (inactive).
In the case of `CC[C@H](C)[C@H](NS(=O)(=O)c1ccc(Br)s1)C(=O)O`, the viability is reported as 104% (inactive).
For `CC[C@H](C)[C@H](NC(=O)c1ccc([N+](=O)[O-])cc1)C(=O)NCc1ccc(C(F)(F)F)cc1`, the viability was 92.2% (inactive).

Tested on: Vero E6 viability, CellTiter-Glo luminescence, 72 h
Assay: as above
Conditions: not given
Summary of the method: as §1
`CC[C@H](C)[C@H](NS(=O)(=O)c1ccc(Br)s1)C(=O)NCc1ccc(C(F)(F)F)cc1` showed a CC50 of 28.7 µM.
